Bioassay records: PubChem, several laboratories
FXIa inh 1536: human FXIa protease inhibitors, primary screen, biochemical, 1536-well; Coagulation factor XI (Homo sapiens), P03951; purified FXIa, Boc-Glu-Ala-Arg-AMC fluorogenic substrate; inhibition, % at 5 µM; hit rate 0.14% among 220,000;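 active means inhibition of at least 40%; inactive means inhibition below 40%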;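 further: fluorescence of freed AMC excited at 355 nm; 0% = enzyme without compound and 100% = no enzyme blank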
Target sequence (P03951 19-387 limits assumed): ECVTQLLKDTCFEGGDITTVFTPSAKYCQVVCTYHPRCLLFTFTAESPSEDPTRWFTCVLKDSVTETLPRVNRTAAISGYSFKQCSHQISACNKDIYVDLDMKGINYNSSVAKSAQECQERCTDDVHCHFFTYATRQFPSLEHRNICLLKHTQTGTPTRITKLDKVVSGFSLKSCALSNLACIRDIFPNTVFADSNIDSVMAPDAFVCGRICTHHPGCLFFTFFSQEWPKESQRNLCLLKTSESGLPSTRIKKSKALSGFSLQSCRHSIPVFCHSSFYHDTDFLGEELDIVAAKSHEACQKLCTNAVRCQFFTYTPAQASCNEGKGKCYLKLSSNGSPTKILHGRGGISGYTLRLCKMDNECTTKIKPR
Target sequence (P03951 388-625 limits assumed): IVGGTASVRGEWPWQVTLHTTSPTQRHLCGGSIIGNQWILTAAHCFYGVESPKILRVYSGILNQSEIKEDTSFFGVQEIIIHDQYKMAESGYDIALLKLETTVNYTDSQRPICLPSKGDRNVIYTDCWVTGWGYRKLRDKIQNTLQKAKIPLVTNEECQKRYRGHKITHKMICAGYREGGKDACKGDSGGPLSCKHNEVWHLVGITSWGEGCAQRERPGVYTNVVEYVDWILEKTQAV
hK5 inh: human KLK5 protease inhibitors, primary screen, biochemical, 1536-well. recombinant hK5, fluorogenic AMC substrate cleavage. inhibition, % at 5 µM. hit rate 0.59% among 210,000. AID 873, 2007;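 active means inhibition of 40% or more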;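 further: 0% = enzyme controls without compound and 100% = no-enzyme blanks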
Furin inh: human furin inhibitors, primary screen, biochemical, fluorescence intensity; P09958; purified furin, fluorogenic substrate cleavage; inhibition, % at 20 µM or 30 µM; hit rate 0.061% among 220,000; AID 463115, 2010; in the data active means inhibition above about 25%
Thrombin inh: human alpha-thrombin inhibitors, primary screen, counter-screen for coagulation protease inhibitor project, biochemical, 1536-well, fluorogenic AMC substrate | hit rate 0.26% among 220,000 | AID 1046, 2008 | Prothrombin (Homo sapiens), P00734 | inhibition, % at 5 µM | Boc-VPR-AMC fluorogenic substrate cleavage;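 active means inhibition at or above 40%; inactive means inhibition below 40%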;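 further: 0% = enzyme with no compound and 100% = wells without enzyme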
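Material: human alpha-thrombin enzyme / Medium: pH 7.5 Tris (50 mM) with NaCl 150 mM, Tween 20 0.05% / Compound: single-point dosing at 5 µM, 0.2% DMSO / Incubation: enzyme reaction carried out at room temperature / Detection: AMC fluorescence, 355/460 nm / Read-out basis: percent inhibition scaled between no-compound controls and no-enzyme blanks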
FXIIa inh 1536: human FXIIa protease inhibitors, primary screen, biochemical, 1536-well; hit rate 0.3% among 220,000; inhibition, % at 5 µM; purified FXIIa, Boc-QGR-AMC fluorogenic substrate, 2 h; in the data active means inhibition above about 40%;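 further: 0% = enzyme with no compound and 100% = blank without enzyme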
Numbers without * were called inactive; . = no result given. Rows were chosen to be rich in hits. Some 1.1% of all compounds tested hit in one or more screens of this group.

SMILES	FXIa inh 1536	hK5 inh	Furin inh	Thrombin inh	FXIIa inh 1536
O=C(NCc1ccccn1)c1cn(-c2ccccc2)nc1-c1ccc(Cl)cc1	-9	21	-12	58*	-4
Cc1nc(SCc2ccc(O)c([N+](=O)[O-])c2)n[nH]1	14	4	31*	6	15
Cc1cc(C)nc(N(C#N)Cc2cccc3ccccc23)n1	4	-12	-19	3	14
Nc1ccnn1Cc1ccncc1	-5	-4	-4	-1	2
O=C(COC(=O)c1cc(=O)[nH]c2ccccc12)Nc1cccc(S(=O)(=O)N2CCOCC2)c1	10	11	-4	21	19
COc1ccc(NC(=S)N(CCc2nc3cc(C)c(C)cc3[nH]2)Cc2cccnc2)cc1	-1	29	-25	-3	7
COc1ccc(S(=O)(=O)N2CCOCC2)cc1NC(=O)COC(=O)c1ccc(C)s1	-6	-14	-25	73*	0
COc1ccc(CNC(=O)CCNS(=O)(=O)c2ccc(Cl)cc2)cc1	-3	-2	-18	15	4
CC(=O)Nc1ccc(C(=O)NNS(=O)(=O)c2ccc(C)cc2)cc1	10	-9	-8	3	13
O=C1/C(=N/n2cnnc2)c2ccccc2N1Cc1ccccc1	-1	6	-26	-4	1
Cc1ccc(C(=O)n2c(-c3ccccc3)cnc2SCC(=O)Nc2ccccc2)cc1	18	4	-15	16	19
COc1ccc(-c2cc(CNS(=O)(=O)c3ccc(F)cc3)on2)cc1	-2	0	-24	-2	8
CCCSc1nnc(NC(=O)Nc2ccc(C)cc2)s1	-5	52*	-11	-8	-1
Cc1cc(C)n2nc(Cc3ccccc3)nc2n1	-3	-18	-23	9	-4
CS(=O)(=O)N(CC(=O)NCc1ccccc1)C1CCCCC1	6	-8	-12	0	16
CC(=O)N1CCC(N(CCN2CCOCC2)C(=S)Nc2cccc(C)c2)CC1	4	-4	-14	1	6
Cc1sc2ncnc(NC3CCN(Cc4ccccc4)CC3)c2c1C	-3	-5	-10	-4	-1
CSCc1nc2scc(-c3ccccc3)c2c(=O)[nH]1	28	11	-14	41*	29
Cc1ccccc1NC(=O)CSc1nc(O)cc(=O)n1C	1	3	-23	-3	9
COc1ccc(NC(=O)C(CC(=O)O)Cc2ccc(C)cc2)cc1 (stereo not given)	-3	-1	-13	-2	7
Cc1cccc(OCC(=O)N(C)CCc2ccccn2)c1	2	-28	-14	-1	9
COC(=O)c1nc(NC(=O)c2ccccc2Cl)n[nH]1	7	48*	-17	.	82*
Cc1cccc(N2CCN(C3=NC(=O)C(=C4CCCCC4)S3)CC2)c1	-5	120*	-3	1	-3
O=C1c2ccccc2C(=O)N1CCc1nc2ccccc2c(=O)n1Cc1ccco1	2	57*	-9	11	29
COc1ccc(-n2cc(C#N)c(=O)[nH]c2=O)cc1	-1	-2	-18	-4	7
SMILES	FXIa inh 1536	hK5 inh	Furin inh	Thrombin inh	FXIIa inh 1536
CCC(C)NCCOc1ccc(C)cc1[N+](=O)[O-] (stereo not given)	12	.	-14	41*	23
COc1ccccc1NC(=O)CSc1nnc(C2CCCCC2)n1-c1ccccc1	2	3	-21	0	8
CCn1c(SCC(=O)N2CCCCC2)nc(O)cc1=O	-19	7	-32	-5	44*
Cn1c(Sc2ccc(C(F)(F)F)cc2[N+](=O)[O-])nnc1-c1ccccc1	16	51*	-13	25	29
CC(=O)n1nc(-c2cccc(C)c2)nc1SCC(=O)Nc1ccccc1	-1	-6	-20	77*	13
COc1cc(S(=O)(=O)N2CCOCC2)ccc1NC(=O)COC(=O)c1ccccn1	2	-13	-17	70*	8
